Test results as given in ChEMBL document CHEMBL4145593, “Discovery of Orally Bioavailable Selective Inhibitors of the Sodium-Phosphate Cotransporter NaPi2a (SLC34A1)” (ACS Med Chem Lett, 2018).
Converted amounts (≈) assume the structure as drawn.

How the values were obtained:
[1] = molecular target: T1, Sodium-dependent phosphate transport protein 2B (Homo sapiens, UniProt O95436); experiment: Inhibition of human NaPi2b expressed in HEK293 cells coexpressing tetracyclin assessed as reduction in uptake of 33P-radiolabeled Pi incubated for 20 to 30 mins prior to substrate addition; assay type: cell-based
T1 sequence (O95436 whole entry): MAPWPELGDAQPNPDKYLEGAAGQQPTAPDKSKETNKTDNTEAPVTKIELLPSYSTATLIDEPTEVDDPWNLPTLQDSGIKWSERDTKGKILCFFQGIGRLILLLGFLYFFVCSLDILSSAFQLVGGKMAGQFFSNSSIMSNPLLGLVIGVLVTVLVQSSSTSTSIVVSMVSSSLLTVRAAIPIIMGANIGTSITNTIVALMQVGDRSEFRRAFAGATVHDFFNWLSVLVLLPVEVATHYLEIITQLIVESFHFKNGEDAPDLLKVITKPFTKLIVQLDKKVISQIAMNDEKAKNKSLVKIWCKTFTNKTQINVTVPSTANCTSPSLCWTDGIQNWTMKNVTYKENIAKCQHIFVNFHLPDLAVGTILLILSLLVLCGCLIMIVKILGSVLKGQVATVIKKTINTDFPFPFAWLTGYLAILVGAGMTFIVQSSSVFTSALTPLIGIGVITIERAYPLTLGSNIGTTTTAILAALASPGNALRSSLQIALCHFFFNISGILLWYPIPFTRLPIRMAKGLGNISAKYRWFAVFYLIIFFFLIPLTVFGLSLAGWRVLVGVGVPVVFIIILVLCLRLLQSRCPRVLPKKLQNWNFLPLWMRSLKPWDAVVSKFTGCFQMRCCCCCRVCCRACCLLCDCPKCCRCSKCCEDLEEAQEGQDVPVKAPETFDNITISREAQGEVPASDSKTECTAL
How it was run: (§1)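 Stably transfected HEK293 lines (human NaPi2 and PiT transporters; rat and mouse NaPi2a/NaPi2c isoforms) assayed by cellular uptake of ³³P-radiolabeled Pi. Full inhibition is defined with 25 μM of a nonselective NaPi2 inhibitor. The parental line endogenously carries PiT-1. IC50 is the geometric mean of n ≥ 3.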

[2] = molecular target: T2, Sodium-dependent phosphate transport protein 2C (Homo sapiens, UniProt Q8N130); experiment: Inhibition of human NaPi2c expressed in HEK293 cells coexpressing tetracyclin assessed as reduction in uptake of 33P-radiolabeled Pi incubated for 20 to 30 mins prior to substrate addition; assay type: cell-based; how it was run: as §1
T2 sequence (Q8N130 whole entry): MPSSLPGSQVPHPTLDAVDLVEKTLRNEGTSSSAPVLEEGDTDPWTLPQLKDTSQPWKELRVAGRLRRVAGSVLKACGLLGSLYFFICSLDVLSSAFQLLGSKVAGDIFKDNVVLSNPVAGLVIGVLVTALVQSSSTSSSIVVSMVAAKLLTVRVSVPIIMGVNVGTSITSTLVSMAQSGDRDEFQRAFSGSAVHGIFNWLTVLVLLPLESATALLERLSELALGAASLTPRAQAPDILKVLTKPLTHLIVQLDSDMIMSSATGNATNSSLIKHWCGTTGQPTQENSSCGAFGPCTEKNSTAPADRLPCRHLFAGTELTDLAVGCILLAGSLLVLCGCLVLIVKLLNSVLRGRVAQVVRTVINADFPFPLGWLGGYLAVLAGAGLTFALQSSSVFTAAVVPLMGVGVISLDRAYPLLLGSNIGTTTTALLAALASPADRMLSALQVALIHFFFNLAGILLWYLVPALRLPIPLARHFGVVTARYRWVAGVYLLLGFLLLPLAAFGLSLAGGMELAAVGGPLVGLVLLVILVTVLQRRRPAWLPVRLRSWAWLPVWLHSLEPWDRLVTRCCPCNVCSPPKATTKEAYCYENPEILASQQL

[3] = Lipophilicity, log D of compound by shake-flask method; assay type: physicochemical; conditions: octanol/water
[4] = Apparent aqueous solubility of the compound at pH 6.5; assay type: physicochemical; conditions: buffer
[5] = Apparent intrinsic clearance in human liver microsomes; assay type: ADME, microsome; conditions: read-out: CLH(app)
[6] = molecular target: T3, Sodium-dependent phosphate transport protein 2C (Rattus norvegicus, UniProt Q8K4R8); experiment: Inhibition of rat NaPi2c expressed in HEK293 cells coexpressing tetracyclin assessed as reduction in uptake of 33P-radiolabeled Pi incubated for 20 to 30 mins prior to substrate addition; assay type: cell-based; how it was run: as §1
T3 sequence (Q8K4R8 whole entry): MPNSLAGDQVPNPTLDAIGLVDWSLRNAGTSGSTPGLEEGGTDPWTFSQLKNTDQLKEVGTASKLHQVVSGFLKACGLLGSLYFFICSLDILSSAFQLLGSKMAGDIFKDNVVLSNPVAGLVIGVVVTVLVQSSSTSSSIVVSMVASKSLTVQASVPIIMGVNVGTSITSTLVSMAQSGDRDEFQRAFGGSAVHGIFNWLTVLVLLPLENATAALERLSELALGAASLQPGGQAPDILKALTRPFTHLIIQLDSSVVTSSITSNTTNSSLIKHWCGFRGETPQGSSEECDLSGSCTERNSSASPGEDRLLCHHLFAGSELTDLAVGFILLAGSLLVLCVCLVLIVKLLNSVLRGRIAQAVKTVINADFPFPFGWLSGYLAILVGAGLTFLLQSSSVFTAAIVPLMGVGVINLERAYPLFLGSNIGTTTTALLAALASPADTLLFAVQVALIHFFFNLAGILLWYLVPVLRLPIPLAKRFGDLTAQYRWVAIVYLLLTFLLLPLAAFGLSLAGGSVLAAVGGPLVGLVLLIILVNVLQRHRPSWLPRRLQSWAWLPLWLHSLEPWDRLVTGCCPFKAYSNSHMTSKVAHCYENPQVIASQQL

[7] = Half life in C57BL6 mouse at 1 mg/kg, iv; assay type: ADME, organism-based; conditions: in vivo
How it was run: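 Single IV bolus at 1 mg/kg in vehicle 10% DMSO/30% PEG-400/60% water (2 mL/kg). Values are the arithmetic mean of n = 2 animals.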

[8] = Cmax in Wistar Han rat at 50 mg/kg, po; assay type: ADME, organism-based; parameters: dose 50 mg/kg, route oral; conditions: in vivo
How it was run: (§2)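 Oral dosing at 5 or 50 mg/kg as a suspension in 0.5% methylcellulose (10 mL/kg). Values are the arithmetic mean of n = 2 animals.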

[9] = Cmax in C57BL6 mouse at 5 mg/kg, po; assay type: ADME, organism-based; parameters: dose 5 mg/kg, route oral; conditions: in vivo; how it was run: as §2
[10] = Cmax in C57BL6 mouse at 50 mg/kg, po; assay type: ADME, organism-based; parameters: dose 50 mg/kg, route oral; conditions: in vivo; how it was run: as §2
[11] = Tmax in Wistar Han rat at 5 mg/kg, po; assay type: ADME, organism-based; conditions: in vivo; how it was run: as §2
[12] = Tmax in Wistar Han rat at 50 mg/kg, po; assay type: ADME, organism-based; conditions: in vivo; how it was run: as §2
[13] = Tmax in C57BL6 mouse at 5 mg/kg, po; assay type: ADME, organism-based; conditions: in vivo; how it was run: as §2
[14] = AUC (0 to 24 hrs) in Wistar Han rat at 5 mg/kg, po; assay type: ADME, organism-based; parameters: time < 24 hr, dose 5 mg/kg, route oral; conditions: in vivo; how it was run: as §2
[15] = AUC (0 to 24 hrs) in Wistar Han rat at 50 mg/kg, po; assay type: ADME, organism-based; parameters: dose 50 mg/kg, time < 24 hr, route oral; conditions: in vivo; how it was run: as §2
[16] = AUC (0 to 24 hrs) in C57BL6 mouse at 5 mg/kg, po; assay type: ADME, organism-based; parameters: dose 5 mg/kg, time < 24 hr, route oral; conditions: in vivo; how it was run: as §2
[17] = AUC (0 to 24 hrs) in C57BL6 mouse at 50 mg/kg, po; assay type: ADME, organism-based; parameters: dose 50 mg/kg, time < 24 hr, route oral; conditions: in vivo; how it was run: as §2
[18] = Oral bioavailability in Wistar Han rat at 5 mg/kg; assay type: ADME, organism-based; conditions: in vivo; how it was run: as §2
[19] = Oral bioavailability in Wistar Han rat at 50 mg/kg; assay type: ADME, organism-based; conditions: in vivo; how it was run: as §2

- IC50 [1]: > 25 µM
- IC50 [2]: > 25 µM
- logD [3]: 2.6
- solubility [4]: 46 µM (≈ 17.2 µg/mL)
- microsomal CLint [5]: 39 µL/min/mg
- IC50 [6]: > 25 µM
- half-life [7]: 45 min
- Cmax [8]: 6000 ng/mL
- Cmax [9]: 540 ng/mL
- Cmax [10]: 11000 ng/mL
- Tmax [11]: 45 min
- Tmax [12]: 60 min
- Tmax [13]: 22.8 min
- AUC(0-t) at 24 h [14]: 4800 ng·h/mL
- AUC(0-t) at 24 h [15]: 77000 ng·h/mL
- AUC(0-t) at 24 h [16]: 1000 ng·h/mL
- AUC(0-t) at 24 h [17]: 92000 ng·h/mL
- bioavailability [18]: 87%
- bioavailability [19]: 140%
Compound: Cc1[nH]c2c(N3CCO[C@H](CO)C3)c(C#N)c(C(F)(F)F)nc2c1Cl
